Results reported in ChEMBL document CHEMBL1629527, “In vitro antifungal activities of bis(alkylpyridinium)alkane compounds against pathogenic yeasts and molds” (Antimicrob Agents Chemother, 2010).
Converted amounts (≈) assume the structure as drawn.

What was measured:
Cryptococcus neoformans = assay: Antifungal activity against Cryptococcus neoformans after 24 to 72 hrs by broth microdilution method; format: functional
Summary of the method: (§1)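 Broth microdilution MIC per CLSI M27-A3 (yeasts) or M38-A2 (molds). RPMI 1640 with L-glutamine, without bicarbonate, buffered to pH 7.0 with 0.165 M MOPS. Final test range for the compounds was 0.175–87.5 μM. Incubation at 35°C with visual reading at 24–72 h. MIC was the lowest concentration giving 100% inhibition versus the growth control (azoles 50% or 100%, by organism). Each isolate was run in duplicate in two independent experiments.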

[1] = tested on: Cryptococcus gattii species complex; assay: Antifungal activity against Cryptococcus gattii after 24 to 72 hrs by broth microdilution method; format: functional, Cryptococcus bacillisporus; summary of the method: as §1
Candida albicans = assay: Antifungal activity against Candida albicans after 24 to 72 hrs by broth microdilution method; format: functional
Summary of the method: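 CLSI M27-A3 broth microdilution for yeasts in RPMI 1640 with L-glutamine and no bicarbonate, buffered with 0.165 M MOPS to pH 7.0. Compounds were dissolved in water and tested at 0.175–87.5 μM final, 35°C. MIC was read visually at 24–72 h as 100% inhibition versus growth control. For MFC, 30 μl from clear wells went onto SDA at 35°C for 48–72 h, reading the lowest concentration without colonies. Duplicates, two independent runs.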

Candida tropicalis = assay: Antifungal activity against Candida tropicalis after 24 to 72 hrs by broth microdilution method; format: functional; summary of the method: as §1
Nakaseomyces glabratus = assay: Antifungal activity against Candida glabrata after 24 to 72 hrs by broth microdilution method; format: functional; summary of the method: as §1
Candida parapsilosis = assay: Antifungal activity against Candida parapsilosis after 24 to 72 hrs by broth microdilution method; format: functional; details: Lodderomyces parapsilosis; summary of the method: as §1
Pichia kudriavzevii = assay: Antifungal activity against Candida krusei after 24 to 72 hrs by broth microdilution method; format: functional; summary of the method: as §1
Candida dubliniensis = assay: Antifungal activity against Candida dubliniensis after 24 to 72 hrs by broth microdilution method; format: functional; summary of the method: as §1
[2] = tested on: Meyerozyma guilliermondii; assay: Antifungal activity against Candida guilliermondii after 24 to 72 hrs by broth microdilution method; format: functional; summary of the method: as §1
Clavispora lusitaniae = assay: Antifungal activity against Candida lusitaniae after 24 to 72 hrs by broth microdilution method; format: functional; summary of the method: as §1

| SMILES | MIC (Cryptococcus neoformans) [µg/mL] | MIC50 (Cryptococcus neoformans) [µg/mL] | MIC90 (Cryptococcus neoformans) [µg/mL] | MIC [1] [µg/mL] | MIC50 [1] [µg/mL] | MIC90 [1] [µg/mL] | MIC (Candida albicans) [µg/mL] | MIC50 (Candida albicans) [µg/mL] | MIC90 (Candida albicans) [µg/mL] | MIC (Candida tropicalis) [µg/mL] | MIC50 (Candida tropicalis) [µg/mL] | MIC90 (Candida tropicalis) [µg/mL] | MIC (Nakaseomyces glabratus) [µg/mL] | MIC50 (Nakaseomyces glabratus) [µg/mL] | MIC90 (Nakaseomyces glabratus) [µg/mL] | MIC (Candida parapsilosis) [µg/mL] | MIC50 (Candida parapsilosis) [µg/mL] | MIC90 (Candida parapsilosis) [µg/mL] | MIC (Pichia kudriavzevii) [µg/mL] | MIC50 (Pichia kudriavzevii) [µg/mL] | other results |
| --- | --- | --- | --- | --- | --- | --- | --- | --- | --- | --- | --- | --- | --- | --- | --- | --- | --- | --- | --- | --- | --- |
| C[C@@H](c1ncncc1F)[C@](O)(Cn1cncn1)c1ccc(F)cc1F [VORICONAZOLE] | 0.04 (≈ 0.115 µM) | 0.03 (≈ 0.0859 µM) | 0.125 (≈ 0.358 µM) | 0.05 (≈ 0.143 µM) | 0.06 (≈ 0.172 µM) | 0.06 (≈ 0.172 µM) | 0.04 (≈ 0.115 µM) | 0.01 (≈ 0.0286 µM) | 0.17 (≈ 0.487 µM) | 0.07 (≈ 0.2 µM) | 0.125 (≈ 0.358 µM) | 0.25 (≈ 0.716 µM) | 0.41 (≈ 1.17 µM) | 0.25 (≈ 0.716 µM) | 4 (≈ 11.5 µM) | 0.043 (≈ 0.123 µM) | 0.06 (≈ 0.172 µM) | 0.06 (≈ 0.172 µM) | 0.41 (≈ 1.17 µM) | 0.25 (≈ 0.716 µM) | MIC90 (Pichia kudriavzevii): 1 µg/mL (≈ 2.86 µM); MIC (Candida dubliniensis): 0.011 µg/mL (≈ 0.0315 µM); MIC50 (Candida dubliniensis): 0.008 µg/mL (≈ 0.0229 µM); MIC90 (Candida dubliniensis): 0.016 µg/mL (≈ 0.0458 µM); MIC [2]: 0.124 µg/mL (≈ 0.355 µM); MIC50 [2]: 0.125 µg/mL (≈ 0.358 µM); MIC90 [2]: 0.25 µg/mL (≈ 0.716 µM); MIC (Clavispora lusitaniae): 0.02 µg/mL (≈ 0.0573 µM); MIC50 (Clavispora lusitaniae): 0.03 µg/mL (≈ 0.0859 µM); MIC90 (Clavispora lusitaniae): 0.16 µg/mL (≈ 0.458 µM) |
| CC[C@H](C)C[C@H](C)CCCCCCCCC(=O)N[C@H]1C[C@@H](O)[C@@H](NCCN)NC(=O)[C@@H]2[C@@H](O)CCN2C(=O)[C@H]([C@H](O)CCN)NC(=O)[C@H]([C@H](O)[C@@H](O)c2ccc(O)cc2)NC(=O)[C@@H]2C[C@@H](O)CN2C(=O)[C@H]([C@@H](C)O)NC1=O [CASPOFUNGIN] | 8 (≈ 7.32 µM) | 8 (≈ 7.32 µM) | 8 (≈ 7.32 µM) | 8 (≈ 7.32 µM) | 8 (≈ 7.32 µM) | 8 (≈ 7.32 µM) | 0.12 (≈ 0.11 µM) | 0.14 (≈ 0.128 µM) | 0.27 (≈ 0.247 µM) | 0.14 (≈ 0.128 µM) | 0.125 (≈ 0.114 µM) | 0.25 (≈ 0.229 µM) | 0.19 (≈ 0.174 µM) | 0.125 (≈ 0.114 µM) | 0.25 (≈ 0.229 µM) | 0.66 (≈ 0.604 µM) | 0.5 (≈ 0.457 µM) | 1 (≈ 0.915 µM) | 0.31 (≈ 0.284 µM) | 0.25 (≈ 0.229 µM) | MIC90 (Pichia kudriavzevii): 0.5 µg/mL (≈ 0.457 µM); MIC (Candida dubliniensis): 0.07 µg/mL (≈ 0.064 µM); MIC50 (Candida dubliniensis): 0.06 µg/mL (≈ 0.0549 µM); MIC90 (Candida dubliniensis): 0.125 µg/mL (≈ 0.114 µM); MIC [2]: 1.15 µg/mL (≈ 1.05 µM); MIC50 [2]: 1 µg/mL (≈ 0.915 µM); MIC90 [2]: 2 µg/mL (≈ 1.83 µM); MIC (Clavispora lusitaniae): 0.54 µg/mL (≈ 0.494 µM); MIC50 (Clavispora lusitaniae): 0.5 µg/mL (≈ 0.457 µM); MIC90 (Clavispora lusitaniae): 1 µg/mL (≈ 0.915 µM) |
| C[C@@H]1[C@H](O)[C@@H](C)/C=C/C=C/C=C/C=C/C=C/C=C/C=C/[C@H](O[C@@H]2O[C@H](C)[C@@H](O)[C@H](N)[C@@H]2O)C[C@@H]2O[C@](O)(C[C@@H](O)C[C@@H](O)[C@H](O)CC[C@@H](O)C[C@@H](O)CC(=O)O[C@H]1C)C[C@H](O)[C@H]2C(=O)O [AMPHOTERICIN B] | 0.19 (≈ 0.206 µM) | 0.25 (≈ 0.271 µM) | 0.5 (≈ 0.541 µM) | 0.19 (≈ 0.206 µM) | 0.25 (≈ 0.271 µM) | 0.25 (≈ 0.271 µM) | 0.2 (≈ 0.216 µM) | 0.25 (≈ 0.271 µM) | 0.5 (≈ 0.541 µM) | 0.22 (≈ 0.238 µM) | 0.25 (≈ 0.271 µM) | 0.5 (≈ 0.541 µM) | 0.18 (≈ 0.195 µM) | 0.125 (≈ 0.135 µM) | 0.25 (≈ 0.271 µM) | 0.28 (≈ 0.303 µM) | 0.25 (≈ 0.271 µM) | 0.5 (≈ 0.541 µM) | 0.22 (≈ 0.238 µM) | 0.25 (≈ 0.271 µM) | MIC90 (Pichia kudriavzevii): 0.5 µg/mL (≈ 0.541 µM); MIC (Candida dubliniensis): 0.1 µg/mL (≈ 0.108 µM); MIC50 (Candida dubliniensis): 0.125 µg/mL (≈ 0.135 µM); MIC90 (Candida dubliniensis): 0.125 µg/mL (≈ 0.135 µM); MIC [2]: 0.15 µg/mL (≈ 0.162 µM); MIC50 [2]: 0.125 µg/mL (≈ 0.135 µM); MIC90 [2]: 0.25 µg/mL (≈ 0.271 µM); MIC (Clavispora lusitaniae): 0.12 µg/mL (≈ 0.13 µM); MIC50 (Clavispora lusitaniae): 0.125 µg/mL (≈ 0.135 µM); MIC90 (Clavispora lusitaniae): 0.25 µg/mL (≈ 0.271 µM) |
